What was measured:
[1] = target: Platelet-derived growth factor receptor alpha (Homo sapiens, UniProt P16234); experiment: Inhibition of PDGFRalpha after 80 mins by radiometric protein kinase assay
Summary of the method: (§1)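 Radiometric [γ-33P]-ATP kinase assay with poly(Ala,Glu,Lys,Tyr) 6:2:5:1 substrate. Incubated 30 °C for 80 min, then stopped with 2% H3PO4 and washed with 0.9% NaCl. 33Pi incorporation read by scintillation counting. IC50 from 12 concentrations in triplicate; plate quality checked by Z'-factor.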

[2] = target: Angiopoietin-1 receptor (Homo sapiens, UniProt Q02763); experiment: Inhibition of TIE2 after 80 mins by radiometric protein kinase assay; summary of the method: as §1
[3] = target: Vascular endothelial growth factor receptor 1 (Homo sapiens, UniProt P17948); experiment: Inhibition of VEGFR1 after 80 mins by radiometric protein kinase assay
Summary of the method: (§2)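 Radiometric [γ-33P]-ATP kinase assay with poly(Glu,Tyr) 4:1 substrate. Reaction run 80 min at 30 °C, stopped with 2% H3PO4 and washed with 0.9% NaCl. 33Pi incorporation counted by microplate scintillation. IC50 from 12 concentrations tested in triplicate, with Z'-factor used as plate control.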

[4] = target: Platelet-derived growth factor receptor beta (Homo sapiens, UniProt P09619); experiment: Inhibition of PDGFRbeta after 80 mins by radiometric protein kinase assay
[5] = target: Mast/stem cell growth factor receptor Kit (Homo sapiens, UniProt P10721); experiment: Inhibition of KIT after 80 mins by radiometric protein kinase assay
Summary of the method: (§3)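 The substrate was Poly(Glu,Tyr)4:1. 12 concentrations were run in triplicate with 1% final DMSO, at 30 °C for 80 min. Reactions were stopped with 2% H₃PO₄, washed with 0.9% NaCl, and ³³P incorporation was read by scintillation counting.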

[6] = target: Epidermal growth factor receptor (Homo sapiens, UniProt P00533); experiment: Inhibition of EGFR after 80 mins by radiometric protein kinase assay
[7] = target: Receptor tyrosine-protein kinase erbB-2 (Homo sapiens, UniProt P04626); experiment: Inhibition of ERBB2 after 80 mins by radiometric protein kinase assay; summary of the method: as §3
[8] = target: Insulin-like growth factor 1 receptor (Homo sapiens, UniProt P08069); experiment: Inhibition of IGF1R after 80 mins by radiometric protein kinase assay; summary of the method: as §2
[9] = target: Vascular endothelial growth factor receptor 3 (Homo sapiens, UniProt P35916); experiment: Inhibition of VEGFR3 after 80 mins by radiometric protein kinase assay; summary of the method: as §2
[10] = target: Vascular endothelial growth factor receptor 2 (Homo sapiens, UniProt P35968); experiment: Inhibition of VEGFR2 after 80 mins by radiometric protein kinase assay; summary of the method: as §2
[11] = test system: Zone of skin; experiment: Biodistribution in skin of nude mouse bearing human 293/KDR tumor at 197 +/- 16 uCi, iv after 60 mins; type: ADME, organism-based; settings: in vivo, 1 h
Summary of the method: (§4)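 Male nude Hsd-Athymic Nude-nu mice (10–12 weeks) with subcutaneous 293/KDR tumors (1.5–2 × 10⁶ cells, 7–21 days) or U87MG.wt EGFR tumors (1.5–4 × 10⁶ cells with 20% Matrigel, 4–20 days). The [¹¹C] tracer was given via the lateral tail vein in 10% ethanol/saline (1.1 ± 0.3 Ci/µmol; 225 ± 11 µL). At 30 or 60 min, blood was drawn from the orbital sinus and organs were excised, weighed and gamma-counted; results are %ID/g, n = 10–12.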

[12] = test system: Blood; experiment: Biodistribution in blood of nude mouse bearing human 293/KDR tumor at 197 +/- 16 uCi, iv after 30 mins; type: ADME, organism-based; settings: in vivo, 0.5 h; summary of the method: as §4
[13] = test system: Bone; experiment: Biodistribution in bone of nude mouse bearing human U87MG tumor at 197 +/- 16 uCi, iv after 30 mins; type: ADME, organism-based, Bone element; settings: in vivo, 0.5 h; summary of the method: as §4
[14] = test system: Kidney; experiment: Biodistribution in kidney of nude mouse bearing human U87MG tumor at 197 +/- 16 uCi, iv after 60 mins; type: ADME, organism-based; settings: in vivo, 1 h; summary of the method: as §4
[15] = test system: Muscle tissue; experiment: Biodistribution in muscle of nude mouse bearing human 293/KDR tumor at 197 +/- 16 uCi, iv after 60 mins; type: ADME, organism-based; settings: in vivo, 1 h; summary of the method: as §4
[16] = test system: Blood; experiment: Metabolic stability in human blood assessed as residual radioactivity at 300 uCi after 30 mins by RP-HPLC; type: ADME, tissue-based; settings: 0.5 h
Summary of the method: (§5)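 Fresh human EDTA blood, 1 mL aliquots, was preincubated at 37 °C for 15 min. About 300 µCi of the [¹¹C] tracer was added and samples were held for 0, 30 or 60 min. Samples were centrifuged, and the plasma was extracted with cold THF/ACN (30:70) and centrifuged again. The extract was analysed by RP-HPLC and by RP-TLC (40:60 H₂O:ACN) with phosphor imaging; n = 3.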

[17] = test system: Kidney; experiment: Biodistribution in kidney of nude mouse bearing human 293/KDR tumor at 197 +/- 16 uCi, iv after 60 mins; type: ADME, organism-based; settings: in vivo, 1 h; summary of the method: as §4
[18] = Octanol-phosphate buffered saline partition coefficient, log D at pH 7.4; type: physicochemical
Summary of the method: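 About 200 µCi of the [¹¹C] tracer was taken up in 5 mL n-octanol and mixed with 1 mL phosphate buffer (pH 7.4, 100 mM), a 5:1 octanol:buffer ratio. The mixture was vortexed for 2 min, the phases were separated, and each phase was measured for radioactivity.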

[19] = test system: Kidney; experiment: Biodistribution in kidney of nude mouse bearing human U87MG tumor at 197 +/- 16 uCi, iv after 30 mins; type: ADME, organism-based; settings: in vivo, 0.5 h; summary of the method: as §4
[20] = Biodistribution in tumor of nude mouse bearing human U87MG tumor at 197 +/- 16 uCi, iv after 30 mins; type: ADME, organism-based, Neoplasm; settings: in vivo, 0.5 h; summary of the method: as §4
[21] = test system: Muscle tissue; experiment: Biodistribution in muscle of nude mouse bearing human 293/KDR tumor at 197 +/- 16 uCi, iv after 30 mins; type: ADME, organism-based; settings: in vivo, 0.5 h; summary of the method: as §4
[22] = test system: Muscle tissue; experiment: Biodistribution in muscle of nude mouse bearing human U87MG tumor at 197 +/- 16 uCi, iv after 30 mins; type: ADME, organism-based; settings: in vivo, 0.5 h; summary of the method: as §4
[23] = test system: Kidney; experiment: Biodistribution in kidney of nude mouse bearing human 293/KDR tumor at 197 +/- 16 uCi, iv after 30 mins; type: ADME, organism-based; settings: in vivo, 0.5 h; summary of the method: as §4
[24] = Biodistribution in tumor of nude mouse bearing human 293/KDR tumor at 197 +/- 16 uCi, iv after 30 mins; type: ADME, organism-based, Neoplasm; settings: in vivo, 0.5 h; summary of the method: as §4
[25] = test system: Bone; experiment: Biodistribution in bone of nude mouse bearing human 293/KDR tumor at 197 +/- 16 uCi, iv after 30 mins; type: ADME, organism-based, Bone element; settings: in vivo, 0.5 h; summary of the method: as §4
[26] = test system: Blood; experiment: Metabolic stability in human blood assessed as residual radioactivity at 300 uCi after 60 mins by RP-HPLC; type: ADME, tissue-based; settings: 1 h; summary of the method: as §5
[27] = test system: Liver; experiment: Biodistribution in liver of nude mouse bearing human 293/KDR tumor at 197 +/- 16 uCi, iv after 30 mins; type: ADME, organism-based; settings: in vivo, 0.5 h; summary of the method: as §4
[28] = Metabolic stability in mouse liver microsome assessed as intact compound at 2 to 3 mCi after 30 mins by RP-HPLC; type: ADME; settings: liver microsomes, read-out: Stability
Summary of the method: (§6)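 Tracer (2–3 mCi in 100 µL ethanol) was preincubated with 0.5 mg/mL mouse hepatic microsomes in PBS pH 7.4 at 37 °C for 5 min. Reactions were started with 0.25 mM NADPH and sampled at 0–60 min. Aliquots were loaded on a celite plug and eluted with ethanol, and intact tracer was measured by RP-HPLC.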

[29] = test system: Blood; experiment: Biodistribution in blood of nude mouse bearing human U87MG tumor at 197 +/- 16 uCi, iv after 30 mins; type: ADME, organism-based; settings: in vivo, 0.5 h; summary of the method: as §4
[30] = test system: Liver; experiment: Biodistribution in liver of nude mouse bearing human 293/KDR tumor at 197 +/- 16 uCi, iv after 60 mins; type: ADME, organism-based; settings: in vivo, 1 h; summary of the method: as §4
[31] = test system: Liver; experiment: Biodistribution in liver of nude mouse bearing human U87MG tumor at 197 +/- 16 uCi, iv after 30 mins; type: ADME, organism-based; settings: in vivo, 0.5 h; summary of the method: as §4
[32] = test system: Liver; experiment: Biodistribution in liver of nude mouse bearing human U87MG tumor at 197 +/- 16 uCi, iv after 60 mins; type: ADME, organism-based; settings: in vivo, 1 h; summary of the method: as §4
[33] = test system: Muscle tissue; experiment: Biodistribution in muscle of nude mouse bearing human U87MG tumor at 197 +/- 16 uCi, iv after 60 mins; type: ADME, organism-based; settings: in vivo, 1 h; summary of the method: as §4
[34] = test system: Zone of skin; experiment: Biodistribution in skin of nude mouse bearing human U87MG tumor at 197 +/- 16 uCi, iv after 30 mins; type: ADME, organism-based; settings: in vivo, 0.5 h; summary of the method: as §4
[35] = test system: Bone; experiment: Biodistribution in bone of nude mouse bearing human U87MG tumor at 197 +/- 16 uCi, iv after 60 mins; type: ADME, organism-based, Bone element; settings: in vivo, 1 h; summary of the method: as §4
[36] = test system: Blood; experiment: Biodistribution in blood of nude mouse bearing human U87MG tumor at 197 +/- 16 uCi, iv after 60 mins; type: ADME, organism-based; settings: in vivo, 1 h; summary of the method: as §4
[37] = Metabolic stability in mouse liver microsome assessed as intact compound at 2 to 3 mCi after 15 mins by RP-HPLC; type: ADME; settings: liver microsomes, read-out: Stability; summary of the method: as §6
[38] = Metabolic stability in mouse liver microsome assessed as intact compound at 2 to 3 mCi after 45 mins by RP-HPLC; type: ADME; settings: liver microsomes, read-out: Stability; summary of the method: as §6
[39] = Biodistribution in tumor of nude mouse bearing human U87MG tumor at 197 +/- 16 uCi, iv after 60 mins; type: ADME, organism-based, Neoplasm; settings: in vivo, 1 h; summary of the method: as §4
[40] = test system: Zone of skin; experiment: Biodistribution in skin of nude mouse bearing human U87MG tumor at 197 +/- 16 uCi, iv after 60 mins; type: ADME, organism-based; settings: in vivo, 1 h; summary of the method: as §4
[41] = test system: Bone; experiment: Biodistribution in bone of nude mouse bearing human 293/KDR tumor at 197 +/- 16 uCi, iv after 60 mins; type: ADME, organism-based, Bone element; settings: in vivo, 1 h; summary of the method: as §4
[42] = test system: Zone of skin; experiment: Biodistribution in skin of nude mouse bearing human 293/KDR tumor at 197 +/- 16 uCi, iv after 30 mins; type: ADME, organism-based; settings: in vivo, 0.5 h; summary of the method: as §4
[43] = test system: Blood; experiment: Biodistribution in blood of nude mouse bearing human 293/KDR tumor at 197 +/- 16 uCi, iv after 60 mins; type: ADME, organism-based; settings: in vivo, 1 h; summary of the method: as §4
[44] = Biodistribution in tumor of nude mouse bearing human 293/KDR tumor at 197 +/- 16 uCi, iv after 60 mins; type: ADME, organism-based, Neoplasm; settings: in vivo, 1 h; summary of the method: as §4

Sequence of Insulin-like growth factor 1 receptor (P08069 31-736 limits assumed): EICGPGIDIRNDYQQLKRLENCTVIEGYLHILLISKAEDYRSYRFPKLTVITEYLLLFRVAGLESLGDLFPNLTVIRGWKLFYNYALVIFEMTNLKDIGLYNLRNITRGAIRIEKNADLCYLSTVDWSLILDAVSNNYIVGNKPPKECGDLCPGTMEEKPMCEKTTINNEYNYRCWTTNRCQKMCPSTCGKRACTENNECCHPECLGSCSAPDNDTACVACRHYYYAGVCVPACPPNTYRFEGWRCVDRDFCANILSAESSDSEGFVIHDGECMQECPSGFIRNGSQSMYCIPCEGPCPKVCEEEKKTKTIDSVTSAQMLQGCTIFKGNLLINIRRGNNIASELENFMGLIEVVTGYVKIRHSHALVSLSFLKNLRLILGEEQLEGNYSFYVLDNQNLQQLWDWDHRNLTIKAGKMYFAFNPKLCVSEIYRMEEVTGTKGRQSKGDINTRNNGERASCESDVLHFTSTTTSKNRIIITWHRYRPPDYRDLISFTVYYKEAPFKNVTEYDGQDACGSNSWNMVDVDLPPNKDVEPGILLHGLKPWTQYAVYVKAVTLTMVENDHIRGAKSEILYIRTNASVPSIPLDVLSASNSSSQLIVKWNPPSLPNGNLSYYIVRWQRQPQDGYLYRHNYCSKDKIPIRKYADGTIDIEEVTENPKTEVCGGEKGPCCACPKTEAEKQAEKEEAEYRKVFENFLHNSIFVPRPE
Sequence of Insulin-like growth factor 1 receptor (P08069 741-1367 limits assumed): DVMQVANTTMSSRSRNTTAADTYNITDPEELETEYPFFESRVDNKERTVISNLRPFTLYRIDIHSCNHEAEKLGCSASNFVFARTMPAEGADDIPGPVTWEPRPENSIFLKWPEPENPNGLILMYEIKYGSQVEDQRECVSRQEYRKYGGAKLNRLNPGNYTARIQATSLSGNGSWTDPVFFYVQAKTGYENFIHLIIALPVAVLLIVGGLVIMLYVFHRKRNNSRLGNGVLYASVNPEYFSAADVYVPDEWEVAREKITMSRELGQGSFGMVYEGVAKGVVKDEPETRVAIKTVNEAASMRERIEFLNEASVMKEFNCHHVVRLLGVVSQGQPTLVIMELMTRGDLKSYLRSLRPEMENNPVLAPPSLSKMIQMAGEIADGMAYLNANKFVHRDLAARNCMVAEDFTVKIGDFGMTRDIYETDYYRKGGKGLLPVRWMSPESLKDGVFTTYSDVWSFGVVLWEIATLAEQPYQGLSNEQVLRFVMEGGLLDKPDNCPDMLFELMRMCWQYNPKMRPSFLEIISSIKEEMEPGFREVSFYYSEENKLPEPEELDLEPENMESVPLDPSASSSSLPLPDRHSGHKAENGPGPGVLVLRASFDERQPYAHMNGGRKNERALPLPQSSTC
Sequence of Receptor tyrosine-protein kinase erbB-2 (P04626 whole entry): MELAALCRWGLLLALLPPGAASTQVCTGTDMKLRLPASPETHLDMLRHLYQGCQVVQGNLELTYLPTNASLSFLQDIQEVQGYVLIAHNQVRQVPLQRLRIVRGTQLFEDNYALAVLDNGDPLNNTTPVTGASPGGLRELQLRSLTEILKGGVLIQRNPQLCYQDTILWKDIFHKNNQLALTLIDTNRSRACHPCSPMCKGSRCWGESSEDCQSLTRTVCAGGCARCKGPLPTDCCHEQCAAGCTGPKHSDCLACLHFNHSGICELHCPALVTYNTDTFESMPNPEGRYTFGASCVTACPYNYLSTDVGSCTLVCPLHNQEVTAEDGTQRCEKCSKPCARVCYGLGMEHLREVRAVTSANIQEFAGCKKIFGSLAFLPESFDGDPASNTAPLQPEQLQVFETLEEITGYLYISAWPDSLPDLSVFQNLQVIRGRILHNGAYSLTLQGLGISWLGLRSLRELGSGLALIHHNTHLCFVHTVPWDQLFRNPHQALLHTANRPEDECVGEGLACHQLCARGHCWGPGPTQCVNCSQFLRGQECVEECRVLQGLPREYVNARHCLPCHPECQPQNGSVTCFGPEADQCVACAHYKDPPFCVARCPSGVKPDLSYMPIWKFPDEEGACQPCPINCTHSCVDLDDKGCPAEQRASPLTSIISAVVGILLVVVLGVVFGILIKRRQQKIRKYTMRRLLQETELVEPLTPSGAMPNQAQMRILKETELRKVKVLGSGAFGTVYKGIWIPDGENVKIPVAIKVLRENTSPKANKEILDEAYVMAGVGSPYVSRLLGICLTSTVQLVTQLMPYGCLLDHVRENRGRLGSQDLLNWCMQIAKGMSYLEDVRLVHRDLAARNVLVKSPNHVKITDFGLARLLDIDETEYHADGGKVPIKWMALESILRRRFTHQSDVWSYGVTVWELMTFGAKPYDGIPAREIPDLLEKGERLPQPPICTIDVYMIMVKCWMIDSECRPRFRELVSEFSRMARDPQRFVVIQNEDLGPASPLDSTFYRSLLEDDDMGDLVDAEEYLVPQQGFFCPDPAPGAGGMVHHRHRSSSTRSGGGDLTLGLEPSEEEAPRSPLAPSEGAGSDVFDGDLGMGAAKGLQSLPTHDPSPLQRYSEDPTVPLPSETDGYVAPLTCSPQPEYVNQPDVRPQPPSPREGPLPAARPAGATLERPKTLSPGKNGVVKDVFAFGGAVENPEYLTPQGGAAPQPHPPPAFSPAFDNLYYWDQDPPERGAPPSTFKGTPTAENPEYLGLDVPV
Sequence of Platelet-derived growth factor receptor beta (P09619 whole entry): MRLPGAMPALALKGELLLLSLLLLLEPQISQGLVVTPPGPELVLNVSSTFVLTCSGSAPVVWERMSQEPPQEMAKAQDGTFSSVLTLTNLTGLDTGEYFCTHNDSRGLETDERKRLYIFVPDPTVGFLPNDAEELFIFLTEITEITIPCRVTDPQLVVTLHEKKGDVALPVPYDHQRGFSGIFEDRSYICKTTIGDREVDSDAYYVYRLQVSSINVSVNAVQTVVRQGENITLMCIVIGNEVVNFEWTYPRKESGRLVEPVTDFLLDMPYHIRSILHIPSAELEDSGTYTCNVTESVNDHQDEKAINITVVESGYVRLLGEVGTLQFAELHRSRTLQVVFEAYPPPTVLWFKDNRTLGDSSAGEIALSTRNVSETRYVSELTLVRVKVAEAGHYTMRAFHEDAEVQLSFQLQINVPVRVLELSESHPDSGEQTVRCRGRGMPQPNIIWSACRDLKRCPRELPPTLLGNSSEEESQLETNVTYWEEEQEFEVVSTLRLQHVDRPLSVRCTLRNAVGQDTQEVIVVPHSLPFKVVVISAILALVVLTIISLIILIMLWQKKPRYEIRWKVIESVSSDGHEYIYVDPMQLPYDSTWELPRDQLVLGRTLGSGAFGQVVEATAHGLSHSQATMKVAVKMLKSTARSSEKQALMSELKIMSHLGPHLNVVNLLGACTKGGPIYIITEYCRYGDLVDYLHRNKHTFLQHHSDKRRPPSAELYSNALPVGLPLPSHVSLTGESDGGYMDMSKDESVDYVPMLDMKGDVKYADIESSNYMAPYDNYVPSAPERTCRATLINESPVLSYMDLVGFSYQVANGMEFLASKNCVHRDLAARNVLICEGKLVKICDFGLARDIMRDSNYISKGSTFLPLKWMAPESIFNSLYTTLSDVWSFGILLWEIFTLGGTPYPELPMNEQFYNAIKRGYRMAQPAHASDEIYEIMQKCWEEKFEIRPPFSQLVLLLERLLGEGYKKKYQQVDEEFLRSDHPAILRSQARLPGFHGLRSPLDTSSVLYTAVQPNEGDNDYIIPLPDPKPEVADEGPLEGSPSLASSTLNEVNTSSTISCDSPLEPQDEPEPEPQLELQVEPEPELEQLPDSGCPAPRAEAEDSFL
Sequence of Mast/stem cell growth factor receptor Kit (P10721 whole entry): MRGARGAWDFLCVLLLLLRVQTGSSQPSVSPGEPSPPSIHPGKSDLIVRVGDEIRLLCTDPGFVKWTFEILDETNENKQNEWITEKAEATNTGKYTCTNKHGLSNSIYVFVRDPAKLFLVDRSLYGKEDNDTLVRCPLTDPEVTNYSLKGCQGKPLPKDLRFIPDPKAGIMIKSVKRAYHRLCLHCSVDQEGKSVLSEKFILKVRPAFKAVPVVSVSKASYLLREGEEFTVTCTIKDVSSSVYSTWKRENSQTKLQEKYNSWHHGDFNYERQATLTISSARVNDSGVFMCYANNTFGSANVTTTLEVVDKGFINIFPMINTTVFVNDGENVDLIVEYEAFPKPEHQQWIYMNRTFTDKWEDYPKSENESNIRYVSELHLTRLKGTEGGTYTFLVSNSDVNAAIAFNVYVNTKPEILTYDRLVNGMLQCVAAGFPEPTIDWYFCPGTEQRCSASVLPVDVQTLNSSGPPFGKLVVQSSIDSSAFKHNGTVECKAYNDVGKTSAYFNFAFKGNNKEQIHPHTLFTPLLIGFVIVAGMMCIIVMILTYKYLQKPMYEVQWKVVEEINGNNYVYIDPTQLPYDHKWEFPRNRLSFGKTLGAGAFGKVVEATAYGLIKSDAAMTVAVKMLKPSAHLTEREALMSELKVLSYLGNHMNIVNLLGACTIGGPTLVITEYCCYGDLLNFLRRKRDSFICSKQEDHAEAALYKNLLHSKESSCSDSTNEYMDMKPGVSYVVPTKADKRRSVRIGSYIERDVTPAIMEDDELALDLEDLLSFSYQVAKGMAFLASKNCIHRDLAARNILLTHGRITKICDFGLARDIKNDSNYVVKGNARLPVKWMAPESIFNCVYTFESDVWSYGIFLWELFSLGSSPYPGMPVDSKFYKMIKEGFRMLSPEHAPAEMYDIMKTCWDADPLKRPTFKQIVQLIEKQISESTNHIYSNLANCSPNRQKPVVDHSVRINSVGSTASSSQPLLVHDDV

COc1cc(C2=C(c3c[nH]c4ccc(F)cc34)C(=O)NC2=O)cc(OC)c1OC
IC50 [1]: 1.8 µM
IC50 [2]: 1.57 µM
IC50 [3]: 0.15 µM
IC50 [4]: 2.67 µM
IC50 [5]: 3.47 µM
IC50 [6]: > 8.48 µM
IC50 [7]: > 8.48 µM
IC50 [8]: 8.53 µM
IC50 [9]: 0.066 µM
IC50 [10]: 0.082 µM

COc1cc(C2=C(c3c[nH]c4ccccc34)C(=O)NC2=O)cc(OC)c1O[11CH3]
Stability [11]: 0.14 % ID/g
Stability [12]: 0.36 % ID/g
Stability [13]: 0.19 % ID/g
Stability [14]: 0.79 % ID/g
Stability [15]: 0.08 % ID/g
Stability [16]: 61 % ID/g
Stability [17]: 0.8 % ID/g
logD [18]: 1.99
Stability [19]: 2.24 % ID/g
Stability [20]: 0.33 % ID/g
Stability [21]: 0.2 % ID/g
Stability [22]: 0.17 % ID/g
Stability [23]: 2.29 % ID/g
Stability [24]: 0.3 % ID/g
Stability [25]: 0.15 % ID/g
Stability [26]: 62 % ID/g
Stability [27]: 2.89 % ID/g
remaining at 0.5 h [28]: 25%
Stability [29]: 0.38 % ID/g
Stability [30]: 2.95 % ID/g
Stability [31]: 2.64 % ID/g
Stability [32]: 1.68 % ID/g
Stability [33]: 0.09 % ID/g
Stability [34]: 0.41 % ID/g
Stability [35]: 0.11 % ID/g
Stability [36]: 0.29 % ID/g
remaining at 0.25 h [37]: 40%
remaining at 0.75 h [38]: 16%
Stability [39]: 0.17 % ID/g
Stability [40]: 0.21 % ID/g
Stability [41]: 0.09 % ID/g
Stability [42]: 0.38 % ID/g
Stability [43]: 0.19 % ID/g
Stability [44]: 0.14 % ID/g

Reference: ChEMBL document CHEMBL1158526, “Labeled 3-aryl-4-indolylmaleimide derivatives and their potential as angiogenic PET biomarkers” (Bioorg Med Chem, 2010)
